Results on 20 molecules are retold here after ChEMBL document CHEMBL5053518, “1,5,6,7-Tetrahydro-4H-indazol-4-ones as human neutrophil elastase (HNE) inhibitors” (Bioorg Med Chem Lett, 2021).

Activity calls are given as the source filed them.

Tested on in the first series: not listed separately
As to the kind of experiment: Stability in aqueous buffer assessed as half life. Type of series: physicochemical. To be noted: aqueous buffer.
`O=C(C1CC1)n1cc2c(n1)CCC(Br)(Br)C2=O`: the half-life – broadly, the time needed for the level to fall by half in the phase considered – turned out to be 3.91 h. Take `O=C1c2cnn(C(=O)C3CC3)c2CCC1Br` (stereo not given): the half-life came to 0.645 h.

The series is the same for the next values; noted with them: buffer.
For the molecule `O=C1c2cn(C(=O)C3CC3)nc2CCC1Br` (stereo not given), the t1/2 stood at 1.9123 h. Turning to `Cc1cccc(C(=O)n2ncc3c2CCCC3=O)c1`, the t1/2 stood at 1.64 h. With `O=C(C1CC1)n1ncc2c1CCC(Br)(Br)C2=O`, the t1/2 amounted to 0.952 h.

The next series concerns the target T1, Neutrophil elastase (Homo sapiens) (UniProt P08246).
T1 sequence (whole entry): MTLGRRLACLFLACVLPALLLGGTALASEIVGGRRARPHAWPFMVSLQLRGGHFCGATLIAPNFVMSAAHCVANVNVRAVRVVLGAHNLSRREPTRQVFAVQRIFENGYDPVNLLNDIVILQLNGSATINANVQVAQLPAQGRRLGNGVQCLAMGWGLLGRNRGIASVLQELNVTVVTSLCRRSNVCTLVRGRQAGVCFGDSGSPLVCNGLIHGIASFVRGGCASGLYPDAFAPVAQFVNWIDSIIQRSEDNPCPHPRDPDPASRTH
As to the kind of experiment: Inhibition of human neutrophil elastase at 50 uM.
Details: not given
The method, boiled down:
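Human neutrophil elastase inhibition was tested up to a highest concentration of 50 μM. Active compounds were given as Ki values, reported as mean ± SD of three independent experiments.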
With `Cc1cccc(C(=O)NC2CCCc3c2cnn3-c2ccccc2)c1` (stereo not given), the inhibition result is “inactive”.

Consider `O=C1CCCc2nn(Cc3cccc(C(F)(F)F)c3)cc21`, for which the inhibition entry is “inactive”. Still for that read-out and setting: the value for `O=C1CCCc2nn(-c3cccc(C(F)(F)F)c3)cc21` was “inactive”. Consider `CC(C)(C)OC(=O)N1CCN(C(=O)Cn2ncc3c2CCCC3=O)CC1`, for which the inhibition entry is “inactive”. Consider `O=C1CCCc2c1cnn2Cc1ccccc1`, for which the inhibition entry was “inactive”. On the same count and under the same terms, the result for `O=C1CCCc2nn(CC(=O)N3CCNCC3)cc21` reads “inactive”; that for `O=C(NC1CCCc2c1cnn2-c1ccccc1)C1CC1` (stereo not given), “inactive”; that for `O=C1c2cn(CC(=O)N3CCN(c4ccccc4)CC3)nc2CCC1Br` (stereo not given), “inactive”. As for `O=C(C1CC1)N(C(=O)C1CC1)C1CCCc2c1cnn2-c1ccccc1` (stereo not given), the inhibition result is “inactive”. Consider `O=C1CCCc2c1cnn2-c1cccc(C(F)(F)F)c1`, for which the inhibition entry was “inactive”.

For `O=C1CCCc2nn(Cc3ccccc3)cc21`, the inhibition entry is “inactive”. Regarding `O=C1CCCc2c1cnn2Cc1cccc(C(F)(F)F)c1`, the inhibition result was “inactive”. With `CC(C)(C)OC(=O)N1CCN(C(=O)Cn2cc3c(n2)CCCC3=O)CC1`, the inhibition entry is “inactive”. Regarding `CC(C)(C)OC(=O)n1cc2c(n1)CCC(Br)C2=O` (stereo not given), the inhibition entry was “inactive”. `O=C1c2cnn(CC(=O)N3CCN(c4ccccc4)CC3)c2CCC1Br` (stereo not given): the inhibition result is “inactive”.
